Here are results for 15 compounds from ChEMBL document CHEMBL1154883, “Synthesis of highly functionalized barbituric acids and study of their interactions with p-glycoprotein and Mg2+--potential candidates for multi drug resistance modulation” (Eur J Med Chem, 2010).

Data set [1] deals with DC3F/ADR. Briefly: Binding affinity to p-glycoprotein in chinese hamster DC3F/ADR cells assessed as increase in basal activity at 0.05 uM after 30 mins by spectrophotometric method relative to control. Format: cell-based. The settings on record: Cricetulus griseus. The procedure, abridged: (§1)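 P-gp membrane vesicles from resistant DC-3F/ADX cells; basal MgATP hydrolysis tracked by PK/LDH-coupled NADH depletion (PEP, NADH) at 340 nm, with non-specific ATPase inhibitor in basal wells. Plate preincubated 30 min at 37 °C; vesicles 5 min, compound 5 min, then MgATP 20 min at 37 °C; read, re-read after 20 min. Triplicate; ≥30% basal change taken as interaction.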

Data set [2] can be described thus: Binding affinity to Mg2+ ion in HEPES buffer at pH 7.2. It counts as physicochemical.
Data set [3] concerns DC3F/ADR. Briefly: Binding affinity to p-glycoprotein in chinese hamster DC3F/ADR cells assessed as increase in basal activity at 0.5 uM after 30 mins by spectrophotometric method relative to control. It counts as cell-based. The settings on record: Cricetulus griseus. The procedure, abridged: as §1
Data set [4] relates to DC3F/ADR. Description: Binding affinity to p-glycoprotein in chinese hamster DC3F/ADR cells assessed as increase in basal activity at 5 uM after 30 mins by spectrophotometric method relative to control. Format: cell-based. The settings on record: Cricetulus griseus. The essentials:
as §1

Structures are written as SMILES.

In the case of `CN1C(=O)C(=C(/C=C/c2ccccc2)NNC(/C=C/c2ccccc2)=C2C(=O)N(C)C(=O)N(C)C2=O)C(=O)N(C)C1=O`, the Activity in data set [1] was 33%; in data set [3], 69%; in data set [4], 200%. Besides, the Ka in data set [2] amounted to 4.82 ×10⁵ /M.

As to `CN1C(=O)C(=CNc2ccccc2[N+](=O)[O-])C(=O)N(C)C1=O`, the Activity in data set [1] was 51%; in data set [3], 99%; in data set [4] it was 141%. In data set [2], this compound showed a Ka of 1.4 ×10⁵ /M.

In the case of `CN1C(=O)C(=C(Nc2ccccc2N)c2ccccc2)C(=O)N(C)C1=O`, the results for the Activity in data set [1], in data set [3] and in data set [4] were 42%, 144% and 135%, respectively. In data set [2], this compound returned a Ka of 2.41 ×10⁴ /M.

`CN1C(=O)C(=C(/C=C/c2ccccc2)Nc2ccccc2N)C(=O)N(C)C1=O`: the Activity was 44% in data set [1], 112% in data set [3] and 133% in data set [4]. Also, the Ka in data set [2] was 2.7 ×10⁴ /M.

As for `COc1ccccc1NC=C1C(=O)N(C)C(=O)N(C)C1=O`, the Activity worked out at 53% in data set [1], 95% in data set [3] and 123% in data set [4]. The Ka in data set [2] is 5.79 ×10⁵ /M.

`CN1C(=O)C(=CNc2cccc(N)n2)C(=O)N(C)C1=O`: the Activity in data set [1] is 44%; in data set [3] it was 81%; in data set [4], 92%. Besides, in data set [2], the Ka came to 2.57 ×10⁵ /M.

With `CN1C(=O)C(=C(NNC(=C2C(=O)N(C)C(=O)N(C)C2=O)c2ccccc2)c2ccccc2)C(=O)N(C)C1=O`, the Activity in data set [1] worked out at 66%; in data set [3], 100%; in data set [4] it was 166%. Besides, the Ka in data set [2] was 1.11 ×10⁶ /M.

In the case of `CN1C(=O)C(=CNNc2ccccc2)C(=O)N(C)C1=O`, the Activity in data set [1] was 57%; in data set [3], 97%; in data set [4] it was 168%. In data set [2], this compound yielded a Ka of 1.53 ×10⁷ /M.

As for `CN1C(=O)C(=CNc2ccccc2N)C(=O)N(C)C1=O`, the figures for the Activity in data set [1], in data set [3] and in data set [4] were 33%, 102% and 166%, respectively. This compound registered a Ka in data set [2] of 7.06 ×10⁵ /M.

For the compound `CN1C(=O)C(=CNCCNC=C2C(=O)N(C)C(=O)N(C)C2=O)C(=O)N(C)C1=O`, the Activity worked out at 66% in data set [1], 71% in data set [3] and 134% in data set [4]. This compound showed a Ka in data set [2] of 8.68 ×10⁵ /M.

`CN1C(=O)C(=CNCc2ccccn2)C(=O)N(C)C1=O`: the Activity in data set [1] was found to be 63%; in data set [3], 75%; in data set [4], 98%. This compound also displayed a Ka in data set [2] of 3.2 ×10⁵ /M.

Consider `CN1C(=O)C(=CNc2ccccc2O)C(=O)N(C)C1=O`, for which the values for the Activity in data set [1], in data set [3] and in data set [4] were 42%, 114% and 95%, respectively. The compound also registered a Ka in data set [2] of 5.76 ×10⁵ /M.

Take `CN1C(=O)C(=CNc2ccccc2C(=O)O)C(=O)N(C)C1=O`: the values for the Activity in data set [1], in data set [3] and in data set [4] were 35%, 83% and 100%, respectively. In addition, in data set [2], the Ka was found to be 3.6 ×10⁶ /M.

In the case of `CN1C(=O)C(=CNc2cc(C(=O)O)ccc2C(=O)O)C(=O)N(C)C1=O`, the Activity in data set [1] was 57%; in data set [3] it was 80%; in data set [4] it was 146%. Besides, the Ka in data set [2] was found to be 7.46 ×10⁵ /M.

Regarding `CN1C(=O)C(=C(/C=C/c2ccccc2)NCCNC(/C=C/c2ccccc2)=C2C(=O)N(C)C(=O)N(C)C2=O)C(=O)N(C)C1=O`, the Activity in data set [1] turned out to be 100%; in data set [3], 166%; in data set [4] it was 66%. In addition, the Ka in data set [2] was found to be 5.84 ×10⁵ /M.
